The structures appear in SMILES notation. Activity calls are given as the source filed them.

For series [1], the species on record is Homo sapiens. Nature of the series: Selectivity ratio of IC50 for human FBPase to IC50 for recombinant ALDOB (unknown origin). A digest of the protocol: (§1)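 Aldolase (ALDOA/B/C) IC50 by NADH-coupled assay: enzyme plus serial compound dilutions, 0.41 mM NADH and TPI in 0.1 M Tris pH 7.4/0.2 M K-acetate, 3 min at 37 °C. Started with FBP and […], A340 read every 30 s for 6 min. Ratios against the FBPase IC50 from malachite green phosphate assay (620 nm).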

For series [2], the species on record is Homo sapiens. Nature of the series: Selectivity ratio of IC50 for human FBPase to IC50 for recombinant ALDOA (unknown origin). In a few lines: as §1
The species named for series [3] is Homo sapiens. As to the kind of experiment: Selectivity ratio of IC50 for human FBPase to IC50 for recombinant ALDOC (unknown origin). A digest of the protocol:
as §1

The target of series [4] is Tyrosine-protein kinase BTK (Homo sapiens) (UniProt Q06187). As to the kind of experiment: Inhibition of BTK (unknown origin) at 300 uM measured after 40 mins in presence of ATP by luminescence assay relative to control. A digest of the protocol: (§2)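 Kinase reaction (50 μL): 40 mM Tris pH 7.4, 10 mM MgCl2, 0.1 mg/mL BSA, 1 mM DTT, 10 μM ATP, kinase and substrate, with 1% final DMSO. Run 40 min at 30 °C. Residual ATP read by Kinase-Glo Plus luminescence, inversely related to kinase activity.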

In series [5] the target is Epidermal growth factor receptor (Homo sapiens) (UniProt P00533). As to the kind of experiment: Inhibition of EGFR (unknown origin) at 300 uM measured after 40 mins in presence of ATP by luminescence assay relative to control. A digest of the protocol:
as §2

For series [6], the species on record is Homo sapiens. As to the kind of experiment: Selectivity ratio of IC50 for human FBPase to IC50 for human GAPDH. In a few lines:
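Recombinant human GAPDH (His-tag, E. coli; 0.1 mg/mL final) preincubated 30 min with compound in 10 mM sodium pyrophosphate pH 8.5 at 37 °C. Started with arsenate, 4 mM NAD+ and 12 mM G3P; A340 at 4 min. Ratio taken against FBPase IC50 from the malachite green phosphate-release assay.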

Series [7] in a line: Half life of the compound in GSH. It is filed as physicochemical. Conditions: GSH (glutathione). In a few lines:
(§3)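 Electrophile (20 μmol) incubated at 37 °C either in pH 7.4 buffer, or in DMSO-d6/D2O (5:1), with or without glutathione. Decay followed by 1H NMR kinetics. First-order rate constant kpseudo-1st taken from ln[electrophile] versus time; t1/2 = 0.693/(60×k), in min.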

The target in series [8] is T1, Tyrosine-protein kinase JAK3 (Homo sapiens) (UniProt P52333).
T1 sequence (whole entry): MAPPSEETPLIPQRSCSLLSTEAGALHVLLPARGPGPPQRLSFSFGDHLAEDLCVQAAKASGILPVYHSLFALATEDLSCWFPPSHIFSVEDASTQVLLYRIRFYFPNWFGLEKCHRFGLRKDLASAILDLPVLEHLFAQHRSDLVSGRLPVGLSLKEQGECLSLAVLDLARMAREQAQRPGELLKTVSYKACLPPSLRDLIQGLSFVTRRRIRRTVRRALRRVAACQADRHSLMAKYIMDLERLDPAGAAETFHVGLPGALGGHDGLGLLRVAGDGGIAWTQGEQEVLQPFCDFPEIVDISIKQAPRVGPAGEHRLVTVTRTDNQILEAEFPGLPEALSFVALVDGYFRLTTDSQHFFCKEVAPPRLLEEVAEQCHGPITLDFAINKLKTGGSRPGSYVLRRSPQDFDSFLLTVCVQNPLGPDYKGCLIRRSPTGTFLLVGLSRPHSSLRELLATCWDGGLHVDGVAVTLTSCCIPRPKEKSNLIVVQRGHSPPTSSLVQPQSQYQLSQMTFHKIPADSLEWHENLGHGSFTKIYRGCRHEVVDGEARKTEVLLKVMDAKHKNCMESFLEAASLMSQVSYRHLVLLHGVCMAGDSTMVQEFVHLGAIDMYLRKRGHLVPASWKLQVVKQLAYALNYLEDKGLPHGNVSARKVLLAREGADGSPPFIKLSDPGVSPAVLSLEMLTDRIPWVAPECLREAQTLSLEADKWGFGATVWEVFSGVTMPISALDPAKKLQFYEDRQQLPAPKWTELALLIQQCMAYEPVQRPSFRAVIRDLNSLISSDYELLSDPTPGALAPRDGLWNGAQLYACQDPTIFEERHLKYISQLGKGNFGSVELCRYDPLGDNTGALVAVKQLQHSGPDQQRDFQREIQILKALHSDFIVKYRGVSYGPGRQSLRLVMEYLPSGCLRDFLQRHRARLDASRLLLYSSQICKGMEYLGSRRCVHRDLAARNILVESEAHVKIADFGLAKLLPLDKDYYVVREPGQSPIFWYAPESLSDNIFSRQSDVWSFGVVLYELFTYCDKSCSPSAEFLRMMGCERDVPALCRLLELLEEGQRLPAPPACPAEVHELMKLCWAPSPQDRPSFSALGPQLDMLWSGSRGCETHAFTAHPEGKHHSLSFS
Nature of the series: Inhibition of JAK3 (unknown origin) at 300 uM measured after 40 mins in presence of ATP by luminescence assay relative to control. A digest of the protocol:
as §2

Series [9] has as its target T2, Fructose-1,6-bisphosphatase 1 (Homo sapiens, UniProt P09467).
T2 sequence (P09467 whole entry): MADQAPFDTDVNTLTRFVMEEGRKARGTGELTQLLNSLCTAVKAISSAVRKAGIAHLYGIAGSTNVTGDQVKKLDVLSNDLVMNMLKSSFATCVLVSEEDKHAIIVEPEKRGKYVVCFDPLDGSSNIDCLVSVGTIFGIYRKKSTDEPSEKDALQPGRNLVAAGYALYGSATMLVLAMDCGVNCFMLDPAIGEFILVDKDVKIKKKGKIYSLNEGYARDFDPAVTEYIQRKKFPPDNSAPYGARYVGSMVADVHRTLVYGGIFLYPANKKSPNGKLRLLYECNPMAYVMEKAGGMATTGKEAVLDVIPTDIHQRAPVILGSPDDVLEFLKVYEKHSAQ
As to the kind of experiment: Inhibition of human FBPase expressed Escherichia coli BL21 in by malachite green dye based spectrophotometry. A digest of the protocol: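 His-tagged human liver FBPase expressed in E. coli BL21(DE3) and purified by Ni affinity. Phosphate released from FBP complexed with ammonium molybdate/malachite green and read at 620 nm against a KH2PO4 standard curve (2−60 μM). Initial rates at saturating substrate, fixed effector and varied inhibitor fitted to the Hill equation for IC50.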

Series [10] is described as follows: Half life of the compound in DMSO. It is filed as physicochemical. In a few lines: as §3
A short description of series [11]: Half life of the compound in buffer. The format is physicochemical. A digest of the protocol: as §3
Series [12] has as its target T3, Fructose-1,6-bisphosphatase 1 (Homo sapiens) (UniProt P09467).
T3 sequence (whole entry): T2 sequence (P09467 whole entry)
Nature of the series: Binding affinity to ABPP-labeled FBPase (unknown origin) at 2 to 8 uM by silver staining based streptavidin blotting. The note with it: dose 2-8 µM. A digest of the protocol: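 LO2 lysate (2 mg/mL) treated with 2−8 μM alkyne probe, 37 °C, 2 h. Click-biotinylated by CuAAC (0.5 mM reagents, 1 h, 37 °C), resolved by 10% SDS-PAGE. Probed by silver stain and streptavidin-HRP blot; labelled bands near 35 kDa read. 2 μM iodoacetamide alkyne served as the reference.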

Series [13] concerns the target T3, Fructose-1,6-bisphosphatase 1 (Homo sapiens). Nature of the series: Binding affinity to ABPP-labeled FBPase (unknown origin) by silver staining based streptavidin blotting. The note with it: dose 2-10 µM, DDE = dose-dependent effect. A digest of the protocol:
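LO2 cell lysate (2 mg/mL protein, RPMI-1640/10% FBS cultures lysed at 70−80% confluence) or purified FBPase labelled with a series of alkyne probe concentrations, 37 °C, 2 h. CuAAC with 0.5 mM each of biotin-PEG3-azide, ascorbate, THPTA and CuSO4, 37 °C, 1 h. Samples run on 10% SDS-PAGE, then silver staining and streptavidin-HRP blot with ECL detection.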

Series [14] is described as follows: in vivo. The note with it: ICR, mouse, ip, 30 mg/kg.
Series [15] is described as follows: in vivo. Conditions: ICR, mouse, ip, 30 mg/kg. The source holds these as a separate data set.
A short description of series [16]: AUCt in 12 hrs fasted ICR mouse at 30 mg/kg, ip measured after 24 hrs by LC-MS/MS analysis. The note with it: in vivo.
Series [17] in a line: in vivo. The note with it: ICR, mouse, ip, 30 mg/kg. The source holds these as a separate data set.

Chain of Epidermal growth factor receptor (Homo sapiens) (P00533 whole entry): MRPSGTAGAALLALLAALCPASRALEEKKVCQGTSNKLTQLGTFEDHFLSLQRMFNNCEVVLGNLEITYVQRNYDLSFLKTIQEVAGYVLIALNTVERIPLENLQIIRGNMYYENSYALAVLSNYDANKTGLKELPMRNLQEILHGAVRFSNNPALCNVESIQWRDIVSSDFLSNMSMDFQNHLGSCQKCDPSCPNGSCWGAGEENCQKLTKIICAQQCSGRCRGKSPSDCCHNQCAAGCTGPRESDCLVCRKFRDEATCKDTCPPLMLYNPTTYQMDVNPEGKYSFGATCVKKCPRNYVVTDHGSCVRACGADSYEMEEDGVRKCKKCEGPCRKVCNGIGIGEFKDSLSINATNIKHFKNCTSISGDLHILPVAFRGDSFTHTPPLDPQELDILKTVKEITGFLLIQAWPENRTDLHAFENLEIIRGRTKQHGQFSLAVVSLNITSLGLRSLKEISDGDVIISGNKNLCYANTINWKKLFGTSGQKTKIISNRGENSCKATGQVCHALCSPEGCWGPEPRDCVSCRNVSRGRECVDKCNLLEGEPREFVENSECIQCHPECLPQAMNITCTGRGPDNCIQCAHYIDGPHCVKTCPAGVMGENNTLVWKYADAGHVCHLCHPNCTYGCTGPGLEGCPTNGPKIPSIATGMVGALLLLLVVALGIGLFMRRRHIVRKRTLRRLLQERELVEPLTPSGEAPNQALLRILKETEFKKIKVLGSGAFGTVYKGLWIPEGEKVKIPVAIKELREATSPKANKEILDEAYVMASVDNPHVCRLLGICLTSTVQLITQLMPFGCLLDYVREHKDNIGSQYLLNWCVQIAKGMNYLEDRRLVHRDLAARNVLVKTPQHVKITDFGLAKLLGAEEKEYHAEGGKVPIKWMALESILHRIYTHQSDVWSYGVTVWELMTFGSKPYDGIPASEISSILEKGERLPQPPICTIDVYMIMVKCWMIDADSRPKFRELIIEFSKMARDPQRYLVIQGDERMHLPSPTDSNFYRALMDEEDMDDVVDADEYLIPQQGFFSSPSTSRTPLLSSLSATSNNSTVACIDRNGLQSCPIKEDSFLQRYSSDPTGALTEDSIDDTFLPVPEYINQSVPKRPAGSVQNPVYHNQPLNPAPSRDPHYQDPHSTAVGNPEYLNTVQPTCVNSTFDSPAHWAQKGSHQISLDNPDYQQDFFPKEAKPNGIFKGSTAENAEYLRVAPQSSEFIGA
Chain of Tyrosine-protein kinase BTK (Homo sapiens) (Q06187 whole entry): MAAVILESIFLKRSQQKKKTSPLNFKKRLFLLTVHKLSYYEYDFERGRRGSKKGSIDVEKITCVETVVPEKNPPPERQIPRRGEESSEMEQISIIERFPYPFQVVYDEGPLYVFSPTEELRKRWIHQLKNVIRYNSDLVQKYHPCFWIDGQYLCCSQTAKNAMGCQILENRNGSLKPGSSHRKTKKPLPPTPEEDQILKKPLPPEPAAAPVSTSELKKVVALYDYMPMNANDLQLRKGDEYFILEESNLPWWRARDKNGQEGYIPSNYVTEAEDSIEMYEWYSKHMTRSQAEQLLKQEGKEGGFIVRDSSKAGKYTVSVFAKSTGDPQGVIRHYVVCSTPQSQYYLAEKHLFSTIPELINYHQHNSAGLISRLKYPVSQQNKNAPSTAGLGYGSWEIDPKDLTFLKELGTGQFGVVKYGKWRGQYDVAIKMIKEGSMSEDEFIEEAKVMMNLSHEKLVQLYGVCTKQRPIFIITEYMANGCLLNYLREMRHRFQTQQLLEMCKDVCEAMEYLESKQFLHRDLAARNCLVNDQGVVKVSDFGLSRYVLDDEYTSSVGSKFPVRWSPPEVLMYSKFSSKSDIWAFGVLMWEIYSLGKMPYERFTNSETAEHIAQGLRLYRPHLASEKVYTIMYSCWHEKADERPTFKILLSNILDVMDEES

The inhibition is the change of the read-out against control, counted positive when it falls. By half-life is commonly meant the time needed for the level to fall by half in the phase considered. Broadly, the IC50 is the point on the concentration scale where inhibition reaches its midpoint. `COc1ccccc1CNC(=O)N1C(=O)c2ccccc2S1(=O)=O`: the Ratio IC50 in series [1], in series [2], in series [3] and in series [6] was above 25 in each case. For the same molecule, the inhibition in [4], in series [5] and in [8] was below 50% throughout. Besides, the results for the half-life in series [7], in [10] and in series [11] were 1.12 h, above 167 h and above 167 h, respectively. Moreover, the midpoint of inhibition in series [9], the IC50, lay at 1.7 µM.
As for `C#Cc1ccc(CNC(=O)N2C(=O)c3ccccc3S2(=O)=O)cc1`, in [12], the outcome was Active. The Activity result in series [13] was “Dde”.
As a reminder, the Tmax is the time at which the peak concentration occurs. A word on the Cmax: it is the maximum level reached in the sampled fluid or tissue. Usually AUC(0-t) stands for the area under the concentration-time curve up to a stated or last time point. High values mean more exposure, low ones less exposure. Take `O=C1NS(=O)(=O)c2ccccc21` [SACCHARIN]: the Tmax at 12 h in series [14] came out at 0.25 h. Moreover, the Cmax at 12 h in series [15] is 29900 ng/mL. Also, the AUC(0-t) at 12 h in series [16] turned out to be 14000 ng·h/mL. This molecule had a half-life at 12 h in series [17] of 1.11 h.

These data come from ChEMBL document CHEMBL5143731, “N-Acylamino Saccharin as an Emerging Cysteine-Directed Covalent Warhead and Its Application in the Identification of Novel FBPase Inhibitors toward Glucose Reduction” (J Med Chem, 2022).
